# B1: NELF-E aptamer (parent)
# chain: CCCAACGACUGCCGAGCGAGAUUACGCUUGAGCGCCCCACUGAGGAUGCCCACGGGCGAUUGGGGCACGG
# Variants of: B1
# Test: HiTS-RAP
# Conditions: with NELF-E (Drosophila)
# Procedure, shortened: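 Kd came from weighted Hill fits to the first binding curve, with intensities normalised to sequencing intensity and averaged per sequence, keeping only fits whose variance was below 1,000,000. That curve was imaged on an Illumina GAIIx flowcell, where sequenced aptamer DNA templates with a T7 promoter and ter site had been transcribed in situ by T7 RNA polymerase and halted by GST-Tus (30 minutes, 37°C). Before each image, clusters equilibrated for 30 minutes at room temperature with NELF-E-mOrange at 0.064 to 1000 nM in HEPES binding buffer.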
row,Variant,Kd
1,G7U C53U,4.6 nM
2,A8G G16U,6.76 nM
3,A8G G16A,5.75 nM
4,G7A A39G,12.1 nM
5,G7U G18A,5.43 nM
6,G7U G18U,6.84 nM
7,A8G G63U,11 nM
8,A8G G63A,16.1 nM
9,C6U G14U,7.02 nM
10,C6U G14A,7.01 nM
11,G7U C12G,6.89 nM
12,G7U C12U,5.94 nM
13,G7U A24G,6.71 nM
14,G7U A24U,6.81 nM
15,A8G G56U,6.49 nM
16,A8G G56A,10 nM
17,A8C U22G,7.46 nM
18,A8U C51U,10.8 nM
19,G7A C12G,6.93 nM
20,A8U C12U,5.4 nM
21,A8U C12G,6.15 nM
22,A8G G20A,5.52 nM
23,A8G G20U,6.35 nM
24,G7C U10G,6.28 nM

row,Variant,Kd
1,G7U A39U,26.9 nM
2,G7U A39G,11.4 nM
3,A8U A43G,25.7 nM
4,A8U A43U,104 nM
5,G7U A19U,6.31 nM
6,G7U A19G,6.23 nM
7,C6U U22G,5.57 nM
8,A8G G42A,44.1 nM
9,G7A G63A,14.4 nM
10,A8G U29C,5.69 nM
11,A8G U29G,5.77 nM
12,A8G U29A,7.95 nM
13,A8G A67U,6.63 nM
14,A8G A67G,6.62 nM
15,A8U C53U,3.63 nM
16,A8U C57U,5.42 nM
17,G7U G11U,6.5 nM
18,G7U G11A,6.15 nM
19,A8G A52U,15.5 nM
20,A8G A52G,4.33 nM
21,G7A G16U,5.55 nM
22,G7U C33G,5.51 nM
23,G7U C33U,6.35 nM
24,G7U U22G,6.14 nM

row,Variant,Kd
1,G7U U22A,6.43 nM
2,G7U U22C,5.8 nM
3,A8U G14U,6.76 nM
4,A8U G14A,7.4 nM
5,C6G U60G,5.7 nM
6,G7U A59U,18.3 nM
7,G7U A59G,67.6 nM
8,G7U G56U,7.83 nM
9,G7U G56A,9.43 nM
10,A8U A21U,7.37 nM
11,A8U A21G,6.05 nM
12,G7U G63U,15.8 nM
13,G7U G63A,19.9 nM
14,A8U A67U,7.42 nM
15,A8U A67G,5.61 nM
16,C6U G56U,6.57 nM
17,G7U U29A,5.71 nM
18,G7U U29G,6.33 nM
19,G7U U29C,6.86 nM
20,C6U U61A,38.1 nM
21,G7U A15G,5.56 nM
22,G7U A15U,6 nM
23,A8G A39G,12.8 nM
24,A8G A39U,21.7 nM

row,Variant,Kd
1,A8G A24G,6.27 nM
2,A8G A24U,5.52 nM
3,G7U C27G,5.97 nM
4,G7U C27U,5.11 nM
5,A8G G26A,4.49 nM
6,G7U G14U,6.73 nM
7,G7U G14A,6.59 nM
8,A8G G32A,5.07 nM
9,G7U A67U,9.65 nM
10,G7U A67G,7.45 nM
11,A8U C37U,13.2 nM
12,A8U C37A,22.1 nM
13,C6U C12U,6.16 nM
14,C6U C12G,5.7 nM
15,A8G G54A,14.6 nM
16,G7C A8G,5.81 nM
17,G7U U28A,5.51 nM
18,G7U U28C,9.32 nM
19,G7U U28G,8.81 nM
20,G7U U47A,12.9 nM
21,G7U U47G,7.97 nM
22,A8G A31U,5.68 nM
23,A8G A31G,7.13 nM
24,A8U C36U,8.33 nM

row,Variant,Kd
1,A8G G65A,5.32 nM
2,A8G G65U,8.03 nM
3,G7U C17G,6.28 nM
4,G7U C17U,6.16 nM
5,G7U G65U,7.38 nM
6,G7U G65A,4.96 nM
7,G7A C9G,5.55 nM
8,G7A U29G,6.46 nM
9,G7U U23G,6.08 nM
10,G7U U23C,4.06 nM
11,G7A A8U,8.46 nM
12,G7A A8C,5.87 nM
13,G7A A8G,6.39 nM
14,C6U A39G,11.6 nM
15,G7U C37U,10.5 nM
16,G7U C37A,20.8 nM
17,G7U C37G,11.1 nM
18,G7U A21U,5.79 nM
19,G7U A21G,6.51 nM
20,G7U G54U,5.44 nM
21,G7U G54A,15.7 nM
22,A8U A46G,50 nM
23,A8U A46U,43.1 nM
24,G7U G34U,7.8 nM

row,Variant,Kd
1,G7U G34A,7.85 nM
2,A8U G34A,6.21 nM
3,G7A C13G,6.51 nM
4,G7U C25U,5.7 nM
5,G7U C25G,5.61 nM
6,G7U C57U,6.23 nM
7,A8U C25U,6.08 nM
8,A8U C25G,6.83 nM
9,G7C G11U,7.68 nM
10,A8U A31G,8.05 nM
11,A8U A31U,7.11 nM
12,A8G U61C,70.8 nM
13,A8G U61A,29.3 nM
14,C6U C17U,6.39 nM
15,C6U C17G,6.11 nM
16,A8G C36U,6.33 nM
17,A8G G18A,6.78 nM
18,A8G G18U,7.18 nM
19,G7A G11U,7.32 nM
20,A8C C9G,7.53 nM
21,A8G C66U,5.01 nM
22,A8C U23G,7.61 nM
23,G7U G26U,6.93 nM
24,G7U G26A,5.82 nM

row,Variant,Kd
1,G7U G45A,21.8 nM
2,G7U G62A,25.2 nM
3,G7U G62U,7.8 nM
4,G7A U23G,5.95 nM
5,C6U G20U,8.79 nM
6,C6U U29A,5.66 nM
7,C6U U29G,5.8 nM
8,A8U C9U,6.55 nM
9,A8U C9G,6.03 nM
10,C6U G16U,6.67 nM
11,G7U G55U,6.97 nM
12,G7U G55A,7.6 nM
13,A8G G14A,6.2 nM
14,A8G G14U,7.09 nM
15,G7U G20A,7.33 nM
16,G7U G20U,7.06 nM
17,G7U G16U,7.06 nM
18,G7U G16A,6.97 nM
19,A8G C49U,16.8 nM
20,C6U A21G,7.12 nM
21,A8U G11U,6.61 nM
22,A8U G11A,6.46 nM
23,C6U A19G,6.06 nM

# — the RNAGym collection of RNA variant scans (doi:10.1038/nmeth.2970)
